The values below come from ChEMBL document CHEMBL3098071, “Synthesis and evaluation of novel azoles as potent antifungal agents” (2014).

As usually defined, the MIC80 is the lowest concentration that inhibits either 80% of growth or 80% of the strains tested, depending on the study. Lower therefore signals greater potency.

Each structure is given as a SMILES string. Values after ≈ are worked out from the molar mass of the structure shown. Where only a bound is given, the exact number is not on record here.

What all share (format): functional
In experiment [1] the test system is Nakaseomyces glabratus. The experiment can be described thus: Ratio of ketoconazole MIC80 to compound MIC80 for Candida glabrata.
The test system of another experiment is Nannizzia gypsea. Kind of experiment: Antimicrobial activity against Microsporum gypseum by broth microdilution method.
Experiment [2] relates to Nakaseomyces glabratus. The experiment can be described thus: Ratio of fluconazole MIC80 to compound MIC80 for Candida glabrata.
Experiment [3] concerns Candida albicans. Kind of experiment: Antimicrobial activity against Candida albicans SC5314 after 24 hrs by broth microdilution method. Conditions: SC5314, 24 h. The gist of the method: (§1)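 Broth microdilution in 96-well plates following NCCLS methods. Compounds were dissolved in DMSO, serially diluted in growth medium, inoculated and incubated at 35°C. MIC read at 24 h for Candida albicans and at 72 h for Cryptococcus neoformans. MIC80 is the first well with about 80% less growth than the drug-free well. Values are means of three replicate tests.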
(In broth dilution the organism is exposed to a series of concentrations in liquid medium.)

Experiment [4] relates to Candida albicans. Kind of experiment: Antimicrobial activity against Candida albicans Y0109 after 24 hrs by broth microdilution method. Conditions: Y0109, 24 h. The gist of the method: as §1
A further experiment relates to Trichophyton rubrum. The experiment can be described thus: Antimicrobial activity against Trichophyton rubrum by broth microdilution method.
Another experiment has as its system Candida parapsilosis. Kind of experiment: Antimicrobial activity against Candida parapsilosis by broth microdilution method. Conditions: Lodderomyces parapsilosis.
The next experiment has as its system Cryptococcus neoformans. The experiment can be described thus: Antimicrobial activity against Cryptococcus neoformans after 72 hrs by broth microdilution method. The gist of the method: as §1
Experiment [5] has as its system Nakaseomyces glabratus. The experiment can be described thus: Antimicrobial activity against Candida glabrata by broth microdilution method.
The test system of experiment [6] is Nakaseomyces glabratus. The experiment can be described thus: Ratio of voriconazole MIC80 to compound MIC80 for Candida glabrata.
In a further experiment the test system is Aspergillus fumigatus. Kind of experiment: Antimicrobial activity against Aspergillus fumigatus by broth microdilution method.
Experiment [7] relates to Nakaseomyces glabratus. Kind of experiment: Ratio of itraconazole MIC80 to compound MIC80 for Candida glabrata.
Experiment [8] deals with Candida albicans. Kind of experiment: Ratio of itraconazole MIC80 to compound MIC80 for Candida albicans SC5314.
Experiment [9] concerns Candida albicans. Kind of experiment: Ratio of voriconazole MIC80 to compound MIC80 for Candida albicans SC5314.

In the case of `OC(CN1CCN(CCCSc2nnc(-c3cccc(Br)c3)o2)CC1)(Cn1cncn1)c1ccc(F)cc1F` (configuration not stated), the Ratio is listed as 2051 in the experiment on Nakaseomyces glabratus [1], 256 in the experiment with Nakaseomyces glabratus [2], 16 in the experiment with Nakaseomyces glabratus [6] and 32 in the experiment with Nakaseomyces glabratus [7]. The MIC80 was determined as 1 µg/mL (≈ 1.61 µM) against Nannizzia gypsea; 0.0625 µg/mL (≈ 0.101 µM) in the experiment with Candida albicans [3]; 0.0625 µg/mL (≈ 0.101 µM) against Candida albicans [4]; 0.25 µg/mL (≈ 0.403 µM) against Trichophyton rubrum; 0.25 µg/mL (≈ 0.403 µM) against Candida parapsilosis; 0.25 µg/mL (≈ 0.403 µM) against Cryptococcus neoformans. The MIC80 with Nakaseomyces glabratus [5] is 0.0039 µg/mL (≈ 0.00629 µM); with Aspergillus fumigatus, above 64 µg/mL.
`OC(CN1CCN(CCCSc2nnc(-c3cccc(F)c3)o2)CC1)(Cn1cncn1)c1ccc(F)cc1F` (configuration not stated): the MIC80 in the experiment with Nannizzia gypsea was found to be 1 µg/mL (≈ 1.79 µM); in the experiment on Candida albicans [3], 0.0039 µg/mL (≈ 0.00697 µM); in the experiment on Candida albicans [4], 0.0625 µg/mL (≈ 0.112 µM); against Trichophyton rubrum it was 0.0625 µg/mL (≈ 0.112 µM); against Candida parapsilosis, 0.25 µg/mL (≈ 0.447 µM); against Cryptococcus neoformans, 0.0625 µg/mL (≈ 0.112 µM). The MIC80 was 0.0625 µg/mL (≈ 0.112 µM) against Nakaseomyces glabratus [5] and above 64 µg/mL against Aspergillus fumigatus. The Ratio worked out at 64 in the experiment on Candida albicans [8] and 16 in the experiment with Candida albicans [9].
